Measurements gathered from unrelated publications.
Protocols differ between the studies behind these lines.
CYP3A7: Cytochrome P450 3A7 (CYP3A7, Homo sapiens, UniProt P24462)

With `C=C(C)[C@]1(O)C[C@@H](C)[C@@]2(O)[C@@H]([C@H]3O[C@@]4([C@H](O)[C@]3(O)COC(=O)c3ccccc3)[C@@H](OC(=O)/C=C/C=C/C=C/CCC)[C@@H](C)C[C@@H]24)[C@H]1O` the IC50 was > 34 nM (MT4; cell growth or viability, ATP luminescence; 96 h).
For `CCCCCC/C=C/CC(=O)O[C@@]12[C@H](OC(=O)c3ccccc3)[C@@H](C)[C@]3(O)[C@@H]4C=C(C)C(=O)[C@@]4(O)[C@H](O)C(CO)=C[C@H]3[C@@H]1C2(C)C`, the CC50 was > 7 µM (MT4; cell growth or viability, ATP luminescence).
`O=S(=O)(O)C(F)(F)C(F)(F)C(F)(F)C(F)(F)C(F)(F)C(F)(F)F` has an inhibition of 48.8% (CYP3A7; enzyme activity, inhibitor; 100 µM, pH 7.4).
For `C#Cc1ccc2c(c1)C(c1ccccc1F)=N[C@@H](C)c1c(C(=O)OCC(F)(F)F)ncn1-2`, the compound remaining was < 5% (metabolic stability; mouse, liver microsomes; 20 min).
For `C=C(C)[C@]12C[C@@H](COC(=O)c3ccccc3)[C@@]34OC5(O[C@@H]1[C@@H]3[C@@H]1O[C@]1(CO)[C@@H](O)[C@@]1(O)[C@H]4[C@H]([C@H](C)[C@@H]1OC(=O)c1ccccc1)[C@H](C)CCCCCC[C@H]5O)O2`, the CC50 was > 7 µM (MT4; cell growth or viability, ATP luminescence).
The IC50 of `C=C(C)[C@@]12O[C@@]3(/C=C/C=C/CCCCC)O[C@@H]1[C@@H]1[C@@H]4O[C@]4(CO)[C@@H](O)[C@]4(O)C(=O)C(C)=C[C@H]4[C@@]1(O3)[C@H](C)[C@H]2OC(=O)/C=C/c1ccc(O)c(OC)c1` is reported as > 34 nM (MT4; cell growth or viability, ATP luminescence; 96 h).
For `COC(=O)N[C@H](C(=O)NN(CC[C@@]1(Cc2ccccc2)C(=O)N([C@H]2c3ccccc3C[C@H]2O)C[C@@H]1O)Cc1ccc(-c2cccnc2)cc1)C(C)(C)C`, the CC50 was > 50 µM (MT4; cell growth or viability, XTT; 5 days).
With `C=C(C)[C@@]12O[C@@]3(/C=C/C=C/CCCCC)O[C@@H]1[C@@H]1[C@@H]4O[C@]4(CO)[C@@H](O)[C@]4(O)C(=O)C(C)=C[C@H]4[C@@]1(O3)[C@H](C)[C@H]2OC(=O)/C=C/c1ccccc1` the IC50 was > 34 nM (MT4; cell growth or viability, ATP luminescence; 96 h).
For `O=C(c1ccc(F)cc1F)N1CCC(NCCSC(c2ccc(F)cc2)c2ccc(F)cc2)CC1`, the compound remaining was ~30% (metabolic stability; mouse, liver microsomes; 10 µM, 1 h, pH 7.4).
With `C=C(C)[C@@]12O[C@@]3(/C=C/C=C/C=C/CCC)O[C@@H]1[C@@H]1[C@@H]4O[C@]4(CO)[C@@H](O)[C@]4(O)C(=O)C(C)=C[C@H]4[C@@]1(O3)[C@H](C)[C@H]2OC(=O)c1ccccc1` the IC50 was > 34 nM (MT4; cell growth or viability, ATP luminescence; 96 h).
`CC[C@H](C)[C@H]1C(=O)N2CCC[C@H]2C(=O)O[C@H](C(C)(C)C)C[C@@H](C)C[C@H](O)[C@H](C)C2=N[C@@H](CCC(=O)N[C@@H](Cc3ccc(OC)cc3)C(=O)N(C)[C@@H](C)C(=O)N1C)CS2` gave a compound remaining of 100% (metabolic stability; female CD-1 mouse, liver microsomes; 1 µM, 0 h, pH 7.4).
`O=S(=O)(O)C(F)(F)C(F)(F)C(F)(F)C(F)(F)C(F)(F)C(F)(F)C(F)(F)C(F)(F)F` gave an IC50 of 16800 nM (CYP3A7; enzyme activity, inhibitor, mass spectrometry).
For `COC(=O)N[C@H](C(=O)NN(CC[C@@]1(Cc2ccccc2)C(=O)N([C@H]2c3ccccc3C[C@H]2O[Si](C)(C)C(C)(C)C)C[C@@H]1O[Si](C)(C)C(C)(C)C)Cc1ccc(Br)cc1)C(C)(C)C`, the CC50 was > 50 µM (MT4; cell growth or viability, XTT; 5 days).
For `N=c1c2c(-c3ccccc3)c(-c3ccccc3)n(Cc3ccccc3)c2ncn1[C@H]1CC[C@H](O)CC1`, the compound remaining was 103% (metabolic stability; CD-1 mouse, hepatocytes; 1 µM, 4 h).
